One experiment deals with NCI-H358. The experiment can be described thus: Antiproliferative activity against human NCI-H358 cells harboring KRAS G12C mutant after 72 hrs by CellTiter-Glo assay. It counts as functional, cell-based. The essentials:
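NCI-H23 or NCI-H358 cells seeded at 2000 cells/well and grown 48 h before drug. Varying doses were added and cells incubated 72 h. Viability was read as CellTiter-Glo luminescence, and growth-inhibition IC50 was calculated from dose-response curves.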
(Cellular ATP, detected with luciferase, serves as a proxy for viable cell number.)

Experiment [1] deals with Serine/threonine-protein kinase TBK1 (Homo sapiens) (UniProt Q9UHD2). The experiment can be described thus: Inhibition of TBK1 in human SKCO1 cells at 1 uM after 4 hrs using biotin labeled TGDLFAIKVFNNISFLRPVDVQMR probe by mass-spectrometric analysis relative to control. It counts as cell-based.
The next experiment deals with NCI-H23. The experiment can be described thus: Antiproliferative activity against human NCI-H23 cells harboring KRAS G12C mutant at. It counts as functional, cell-based.
Experiment [2] addresses Poly(rC)-binding protein 2 (Homo sapiens) (UniProt Q15366). Briefly: Binding affinity to PCBP2 in human NCI-H358 cells at 1 uM by mass spectrometry based pull down assay. It counts as cell-based.
Experiment [3] deals with Bifunctional phosphoribosylaminoimidazole carboxylase/phosphoribosylaminoimidazole succinocarboxamide synthetase (Homo sapiens) (UniProt P22234). Briefly: Binding affinity to PAICS in human NCI-H358 cells at 1 uM by mass spectrometry based pull down assay. Type of experiment: cell-based.
Experiment [4] has as its target DNA mismatch repair protein Msh2 (Homo sapiens) (UniProt P43246). The experiment can be described thus: Binding affinity to MSH2 in human NCI-H23 cells at 1 uM by mass spectrometry based pull down assay. It counts as cell-based.
Experiment [5] concerns the target WD repeat and HMG-box DNA-binding protein 1 (Homo sapiens) (UniProt O75717). The experiment can be described thus: Binding affinity to WDHD1 in human NCI-H23 cells at 1 uM by mass spectrometry based pull down assay. It counts as cell-based.
The next experiment has as its target Vigilin (Homo sapiens) (UniProt Q00341). Briefly: Binding affinity to HDLBP in human NCI-H358 cells at 1 uM by mass spectrometry based pull down assay. Type of experiment: cell-based.
Experiment [6] addresses Sarcoplasmic/endoplasmic reticulum calcium ATPase 2 (Homo sapiens) (UniProt P16615). Briefly: Binding affinity to ATP2A2 in human NCI-H23 cells at 1 uM by mass spectrometry based pull down assay. It counts as cell-based.
In experiment [7] the target is Pigment epithelium-derived factor (Homo sapiens) (UniProt P36955). Briefly: Binding affinity to SERPINF1 in human NCI-H23 cells at 1 uM by mass spectrometry based pull down assay. Type of experiment: cell-based.
Experiment [8] deals with AH receptor-interacting protein (Homo sapiens) (UniProt O00170). The experiment can be described thus: Binding affinity to AIP in human NCI-H23 cells at 1 uM by mass spectrometry based pull down assay. It counts as cell-based. Put shortly: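 NCI-H23 or NCI-H358 cells were grown and lysed. Lysates were incubated overnight at 4 °C with 1 μM biotinylated covalent probe or DMSO, then pulled down on streptavidin beads. Proteins were run on polyacrylamide gels and stained with Coomassie. Bands were excised, digested and identified by mass spectrometry.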

Experiment [9] addresses Multifunctional methyltransferase subunit TRM112-like protein (Homo sapiens) (UniProt Q9UI30). The experiment can be described thus: Binding affinity to TRMT112 in human NCI-H23 cells at 1 uM by mass spectrometry based pull down assay. It counts as cell-based.
For experiment [10], the target named is 5'-nucleotidase domain-containing protein 1 (Homo sapiens) (UniProt Q5TFE4). The experiment can be described thus: Binding affinity to NT5DC1 in human NCI-H358 cells at 1 uM by mass spectrometry based pull down assay. It counts as cell-based.
The target in experiment [11] is Interleukin-1 receptor-associated kinase 1 (Homo sapiens) (UniProt P51617). Briefly: Binding affinity to IRAK1 in human NCI-H358 cells at 1 uM by mass spectrometry based pull down assay. It counts as cell-based.
Experiment [12] concerns the target Peroxiredoxin-6 (Homo sapiens) (UniProt P30041). Briefly: Binding affinity to PRDX6 in human NCI-H23 cells at 1 uM by mass spectrometry based pull down assay. It counts as cell-based.
For experiment [13], the target named is Cysteine and glycine-rich protein 2 (Homo sapiens) (UniProt Q16527). The experiment can be described thus: Binding affinity to CSRP2 in human NCI-H23 cells at 1 uM by mass spectrometry based pull down assay. Type of experiment: cell-based.
For experiment [14], the target named is UV radiation resistance-associated gene protein (Homo sapiens) (UniProt Q9P2Y5). The experiment can be described thus: Binding affinity to UVRAG in human NCI-H358 cells at 1 uM by mass spectrometry based pull down assay. It counts as cell-based.
Experiment [15] deals with HCLS1-associated protein X-1 (Homo sapiens) (UniProt O00165). The experiment can be described thus: Binding affinity to HAX1 in human NCI-H23 cells at 1 uM by mass spectrometry based pull down assay. It counts as cell-based.
Experiment [16] has as its target T1, Serine/threonine-protein kinase Chk1 (Homo sapiens) (UniProt O14757).
T1 sequence (whole entry): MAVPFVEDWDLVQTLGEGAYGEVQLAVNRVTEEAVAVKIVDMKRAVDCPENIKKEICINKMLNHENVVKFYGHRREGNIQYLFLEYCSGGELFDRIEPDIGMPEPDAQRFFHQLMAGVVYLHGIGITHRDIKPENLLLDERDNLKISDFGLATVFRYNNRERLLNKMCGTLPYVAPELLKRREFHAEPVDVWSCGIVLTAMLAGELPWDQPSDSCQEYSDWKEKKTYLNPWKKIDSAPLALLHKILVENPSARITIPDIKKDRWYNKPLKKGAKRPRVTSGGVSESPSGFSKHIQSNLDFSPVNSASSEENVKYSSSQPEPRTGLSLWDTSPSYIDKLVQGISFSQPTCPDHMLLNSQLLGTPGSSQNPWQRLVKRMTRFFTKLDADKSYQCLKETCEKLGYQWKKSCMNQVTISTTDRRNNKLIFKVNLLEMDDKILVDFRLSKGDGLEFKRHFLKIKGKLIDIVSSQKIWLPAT
Briefly: Binding affinity to CHEK1 in human NCI-H358 cells at 1 uM by mass spectrometry based pull down assay. Type of experiment: cell-based.

Experiment [17] concerns the target T2, Aurora kinase A (Homo sapiens) (UniProt O14965).
T2 sequence (whole entry): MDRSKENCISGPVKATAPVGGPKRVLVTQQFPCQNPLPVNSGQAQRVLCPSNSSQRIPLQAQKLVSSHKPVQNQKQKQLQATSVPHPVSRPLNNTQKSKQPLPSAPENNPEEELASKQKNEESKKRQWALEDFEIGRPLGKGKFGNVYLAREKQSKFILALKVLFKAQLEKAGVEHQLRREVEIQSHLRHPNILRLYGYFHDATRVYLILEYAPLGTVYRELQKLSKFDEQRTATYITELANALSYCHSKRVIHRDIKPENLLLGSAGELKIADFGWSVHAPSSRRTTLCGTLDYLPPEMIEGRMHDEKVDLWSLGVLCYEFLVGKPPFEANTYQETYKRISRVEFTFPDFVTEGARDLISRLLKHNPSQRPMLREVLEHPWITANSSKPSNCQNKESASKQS
Briefly: Binding affinity to AURKA in human NCI-H23 cells at 1 uM by mass spectrometry based pull down assay. It counts as cell-based.

In experiment [18] the target is Carbonyl reductase [NADPH] 1 (Homo sapiens) (UniProt P16152). The experiment can be described thus: Binding affinity to CBR1 in human NCI-H23 cells at 1 uM by mass spectrometry based pull down assay. Type of experiment: cell-based.
Experiment [19] concerns the target B-cell receptor-associated protein 31 (Homo sapiens) (UniProt P51572). The experiment can be described thus: Binding affinity to BCAP31 in human NCI-H23 cells at 1 uM by mass spectrometry based pull down assay. It counts as cell-based.
In experiment [20] the target is Peroxiredoxin-4 (Homo sapiens) (UniProt Q13162). The experiment can be described thus: Binding affinity to PRDX4 in human NCI-H23 cells at 1 uM by mass spectrometry based pull down assay. Type of experiment: cell-based.

Activity calls are given as the source filed them. The rule behind the calls is not given here.

Chain of Serine/threonine-protein kinase TBK1 (Homo sapiens) (Q9UHD2 whole entry): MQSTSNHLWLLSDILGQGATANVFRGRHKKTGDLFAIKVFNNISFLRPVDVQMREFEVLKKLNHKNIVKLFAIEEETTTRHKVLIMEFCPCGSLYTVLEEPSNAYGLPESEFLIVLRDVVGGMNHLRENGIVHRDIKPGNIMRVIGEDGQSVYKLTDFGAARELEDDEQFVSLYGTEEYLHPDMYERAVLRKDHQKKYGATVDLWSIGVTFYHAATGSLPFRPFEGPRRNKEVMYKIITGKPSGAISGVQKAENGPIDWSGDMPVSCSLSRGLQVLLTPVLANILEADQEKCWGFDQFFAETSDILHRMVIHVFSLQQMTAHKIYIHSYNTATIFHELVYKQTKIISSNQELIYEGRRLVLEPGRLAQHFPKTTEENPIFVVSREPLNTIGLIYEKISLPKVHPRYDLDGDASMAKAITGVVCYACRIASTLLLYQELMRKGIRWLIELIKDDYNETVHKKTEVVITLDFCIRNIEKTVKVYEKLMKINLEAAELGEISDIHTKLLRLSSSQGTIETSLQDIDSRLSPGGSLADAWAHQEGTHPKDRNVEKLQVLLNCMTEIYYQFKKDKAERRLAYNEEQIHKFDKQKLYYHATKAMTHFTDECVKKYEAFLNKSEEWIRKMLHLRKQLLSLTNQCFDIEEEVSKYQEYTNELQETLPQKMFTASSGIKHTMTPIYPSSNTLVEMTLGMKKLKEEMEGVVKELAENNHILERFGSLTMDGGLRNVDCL
Chain of Multifunctional methyltransferase subunit TRM112-like protein (Homo sapiens) (Q9UI30 whole entry, the tested form may be a part): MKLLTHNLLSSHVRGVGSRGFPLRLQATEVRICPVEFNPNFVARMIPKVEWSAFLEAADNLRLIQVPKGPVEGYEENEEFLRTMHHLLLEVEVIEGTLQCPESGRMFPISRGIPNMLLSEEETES
Chain of Sarcoplasmic/endoplasmic reticulum calcium ATPase 2 (Homo sapiens) (P16615 whole entry): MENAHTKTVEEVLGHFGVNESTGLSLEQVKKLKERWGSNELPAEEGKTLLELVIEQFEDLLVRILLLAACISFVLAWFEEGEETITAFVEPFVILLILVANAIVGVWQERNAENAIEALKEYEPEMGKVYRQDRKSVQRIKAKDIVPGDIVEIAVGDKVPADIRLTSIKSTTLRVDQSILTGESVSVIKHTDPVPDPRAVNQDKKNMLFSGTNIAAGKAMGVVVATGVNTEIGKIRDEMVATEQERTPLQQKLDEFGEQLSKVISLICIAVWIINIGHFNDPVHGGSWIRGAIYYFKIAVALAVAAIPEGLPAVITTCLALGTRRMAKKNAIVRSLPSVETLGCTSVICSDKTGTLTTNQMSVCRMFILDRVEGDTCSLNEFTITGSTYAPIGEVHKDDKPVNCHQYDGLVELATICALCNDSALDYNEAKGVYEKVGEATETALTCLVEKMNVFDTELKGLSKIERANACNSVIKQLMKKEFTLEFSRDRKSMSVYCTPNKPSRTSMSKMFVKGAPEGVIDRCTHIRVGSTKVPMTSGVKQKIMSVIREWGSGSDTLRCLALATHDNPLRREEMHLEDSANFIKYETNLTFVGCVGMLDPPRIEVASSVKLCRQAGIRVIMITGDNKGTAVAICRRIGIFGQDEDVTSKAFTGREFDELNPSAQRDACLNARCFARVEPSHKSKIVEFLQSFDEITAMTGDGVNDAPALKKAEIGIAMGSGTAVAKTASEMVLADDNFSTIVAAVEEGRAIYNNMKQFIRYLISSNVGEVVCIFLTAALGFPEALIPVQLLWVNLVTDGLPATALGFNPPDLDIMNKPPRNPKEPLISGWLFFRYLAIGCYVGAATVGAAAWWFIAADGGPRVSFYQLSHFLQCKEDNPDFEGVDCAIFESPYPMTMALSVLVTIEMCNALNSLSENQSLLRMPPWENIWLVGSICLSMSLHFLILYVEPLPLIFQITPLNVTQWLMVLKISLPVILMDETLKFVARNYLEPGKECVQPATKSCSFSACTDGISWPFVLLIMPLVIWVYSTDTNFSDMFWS
Chain of Bifunctional phosphoribosylaminoimidazole carboxylase/phosphoribosylaminoimidazole succinocarboxamide synthetase (Homo sapiens) (P22234 whole entry): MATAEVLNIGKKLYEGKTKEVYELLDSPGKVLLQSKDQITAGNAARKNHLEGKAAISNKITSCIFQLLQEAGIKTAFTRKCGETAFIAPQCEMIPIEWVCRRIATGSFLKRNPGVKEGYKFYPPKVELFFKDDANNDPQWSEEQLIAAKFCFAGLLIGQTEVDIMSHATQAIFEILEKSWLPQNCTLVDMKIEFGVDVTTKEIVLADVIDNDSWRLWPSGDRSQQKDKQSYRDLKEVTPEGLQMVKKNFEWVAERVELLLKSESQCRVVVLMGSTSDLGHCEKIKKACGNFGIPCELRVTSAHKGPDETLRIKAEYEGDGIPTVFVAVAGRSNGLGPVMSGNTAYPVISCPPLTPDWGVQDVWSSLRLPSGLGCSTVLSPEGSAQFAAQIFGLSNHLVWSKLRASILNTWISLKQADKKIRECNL
Chain of Vigilin (Homo sapiens) (Q00341 whole entry): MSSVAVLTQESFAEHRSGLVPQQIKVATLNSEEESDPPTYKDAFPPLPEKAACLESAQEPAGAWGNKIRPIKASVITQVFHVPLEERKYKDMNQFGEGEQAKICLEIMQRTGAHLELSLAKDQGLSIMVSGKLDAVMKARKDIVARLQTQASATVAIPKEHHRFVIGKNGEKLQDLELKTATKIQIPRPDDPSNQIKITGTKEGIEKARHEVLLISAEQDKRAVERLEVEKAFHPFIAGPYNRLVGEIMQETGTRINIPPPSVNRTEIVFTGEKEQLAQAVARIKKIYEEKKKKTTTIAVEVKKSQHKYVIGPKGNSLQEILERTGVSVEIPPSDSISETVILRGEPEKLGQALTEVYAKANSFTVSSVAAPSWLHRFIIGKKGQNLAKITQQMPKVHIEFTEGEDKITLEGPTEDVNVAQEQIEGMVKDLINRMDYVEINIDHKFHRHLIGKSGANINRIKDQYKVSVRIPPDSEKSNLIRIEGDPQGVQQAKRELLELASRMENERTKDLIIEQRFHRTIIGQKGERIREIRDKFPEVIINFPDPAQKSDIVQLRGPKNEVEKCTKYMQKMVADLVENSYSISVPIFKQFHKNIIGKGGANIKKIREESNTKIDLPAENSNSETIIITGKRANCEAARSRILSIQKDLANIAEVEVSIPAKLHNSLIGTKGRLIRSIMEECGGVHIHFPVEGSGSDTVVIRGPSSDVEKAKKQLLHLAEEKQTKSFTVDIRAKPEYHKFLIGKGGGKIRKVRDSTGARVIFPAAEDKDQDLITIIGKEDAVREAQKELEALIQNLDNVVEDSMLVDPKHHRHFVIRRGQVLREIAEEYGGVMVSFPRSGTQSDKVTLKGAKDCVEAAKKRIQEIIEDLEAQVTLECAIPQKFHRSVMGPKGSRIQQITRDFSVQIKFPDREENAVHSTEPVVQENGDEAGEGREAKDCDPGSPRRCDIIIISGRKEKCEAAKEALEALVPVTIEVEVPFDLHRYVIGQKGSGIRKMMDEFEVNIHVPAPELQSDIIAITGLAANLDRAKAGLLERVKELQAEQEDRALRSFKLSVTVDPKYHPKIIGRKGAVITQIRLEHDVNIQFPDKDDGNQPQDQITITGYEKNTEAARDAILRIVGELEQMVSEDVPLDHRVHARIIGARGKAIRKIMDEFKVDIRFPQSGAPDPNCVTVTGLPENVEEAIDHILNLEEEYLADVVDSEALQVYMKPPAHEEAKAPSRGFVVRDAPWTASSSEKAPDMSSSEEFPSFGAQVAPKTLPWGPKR
Chain of UV radiation resistance-associated gene protein (Homo sapiens) (Q9P2Y5 whole entry): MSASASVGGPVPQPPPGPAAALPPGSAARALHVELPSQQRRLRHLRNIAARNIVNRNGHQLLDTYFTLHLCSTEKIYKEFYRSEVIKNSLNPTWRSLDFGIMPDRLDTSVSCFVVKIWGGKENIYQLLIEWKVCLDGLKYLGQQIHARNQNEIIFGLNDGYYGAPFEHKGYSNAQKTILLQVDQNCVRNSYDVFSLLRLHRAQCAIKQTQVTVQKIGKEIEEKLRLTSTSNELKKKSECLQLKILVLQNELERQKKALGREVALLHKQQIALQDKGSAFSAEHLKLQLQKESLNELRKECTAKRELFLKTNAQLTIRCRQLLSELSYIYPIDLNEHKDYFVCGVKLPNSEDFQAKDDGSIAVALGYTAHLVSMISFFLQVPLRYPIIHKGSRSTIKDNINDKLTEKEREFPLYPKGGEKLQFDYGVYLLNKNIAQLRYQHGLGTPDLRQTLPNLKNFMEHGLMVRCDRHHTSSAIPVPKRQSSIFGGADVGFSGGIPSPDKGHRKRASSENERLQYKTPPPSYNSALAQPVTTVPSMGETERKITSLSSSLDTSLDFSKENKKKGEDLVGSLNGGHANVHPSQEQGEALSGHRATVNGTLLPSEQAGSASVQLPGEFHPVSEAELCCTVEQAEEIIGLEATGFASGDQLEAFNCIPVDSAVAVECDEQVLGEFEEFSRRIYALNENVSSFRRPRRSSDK
Chain of Carbonyl reductase [NADPH] 1 (Homo sapiens) (P16152 whole entry): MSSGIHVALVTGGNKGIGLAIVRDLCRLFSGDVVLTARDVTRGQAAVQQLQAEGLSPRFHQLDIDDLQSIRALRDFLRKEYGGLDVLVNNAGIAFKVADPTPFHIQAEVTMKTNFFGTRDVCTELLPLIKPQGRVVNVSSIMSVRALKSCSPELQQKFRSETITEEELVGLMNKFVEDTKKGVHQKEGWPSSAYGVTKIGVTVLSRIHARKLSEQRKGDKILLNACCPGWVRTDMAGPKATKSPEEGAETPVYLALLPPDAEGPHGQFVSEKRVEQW
Chain of 5'-nucleotidase domain-containing protein 1 (Homo sapiens) (Q5TFE4 whole entry, the tested form may be a part): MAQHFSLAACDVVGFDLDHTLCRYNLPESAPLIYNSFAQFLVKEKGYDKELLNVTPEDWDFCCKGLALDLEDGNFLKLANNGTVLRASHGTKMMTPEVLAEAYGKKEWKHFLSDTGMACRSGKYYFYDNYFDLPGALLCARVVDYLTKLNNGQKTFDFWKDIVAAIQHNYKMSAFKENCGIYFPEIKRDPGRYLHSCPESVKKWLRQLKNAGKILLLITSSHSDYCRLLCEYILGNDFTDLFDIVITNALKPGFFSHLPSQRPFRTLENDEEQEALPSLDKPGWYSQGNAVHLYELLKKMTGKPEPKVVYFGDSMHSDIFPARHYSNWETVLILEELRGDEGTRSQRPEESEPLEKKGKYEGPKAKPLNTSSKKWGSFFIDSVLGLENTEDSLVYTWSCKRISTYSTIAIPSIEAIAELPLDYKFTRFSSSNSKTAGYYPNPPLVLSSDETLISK

As a reminder, the inhibition is the percentage by which the read-out fell short of the control. Read a low inhibition as a weak effect. As for `C=CC(=O)Nc1ccccc1Nc1nc(Nc2ccc(N3CCN(C)CC3)cc2)ncc1Cl`, the result in the experiment on NCI-H358 was Active. In experiment [1], this molecule had an inhibition of 61%.

Take `COc1cc(O)c2c(c1)/C=C/C[C@H](O)[C@H](O)C(=O)/C=C\C[C@H](C)OC2=O`: in the experiment on NCI-H23, the result was Active.

`C=CC(=O)Nc1ccccc1Nc1nc(Nc2ccc(N3CCN(CCOCCOCCOCCNC(=O)CCCC[C@@H]4SC[C@@H]5NC(=O)N[C@@H]54)CC3)cc2)ncc1Cl`: the outcome (in [2]; in experiment [3]; in experiment [4]; in experiment [5]; at Vigilin (Homo sapiens); in experiment [6]) was Active. For the same molecule, the result in [7], in [8], in [9], in experiment [10], in [11] and in experiment [12] was Active. Besides, the result in experiment [13], in experiment [14], in experiment [15], in experiment [16], in experiment [17] and in [18] was Active. Further, the result in [19] and in [20] was Active.

The record behind these values is ChEMBL document CHEMBL4118021, “Studies of TAK1-centered polypharmacology with novel covalent TAK1 inhibitors” (Bioorg Med Chem, 2017).
